Data from ChEMBL document CHEMBL5661979, “Pharmacological inhibition of BMK1 suppresses tumor growth through promyelocytic leukemia protein” (Cancer Cell, 2010).

Key:
[1] = target: Phosphatidylinositol 5-phosphate 4-kinase type-2 gamma (Homo sapiens, UniProt Q8TBX8); experiment: Inhibition of PIP5K2C in human HeLa cells lysate pre incubated for 15 mins followed by ATP acyl phosphate probe addition and measured after 10 mins by LC-MS/MS analysis; assay type: subcellular
[2] = target: Mitogen-activated protein kinase kinase kinase 2 (Homo sapiens) (UniProt Q9Y2U5); experiment: Inhibition of MAP3K2 in human HeLa cells lysate at 50 uM pre incubated for 15 mins followed by ADP acyl phosphate probe addition and measured after 10 mins by LC-MS/MS analysis relative to control; assay type: subcellular; settings: time 25.0 min
[3] = target: Mitogen-activated protein kinase kinase kinase 1 (Homo sapiens, UniProt Q13233); experiment: Inhibition of MAP3K1 in human HeLa cells lysate at 2 uM pre incubated for 15 mins followed by ADP acyl phosphate probe addition and measured after 10 mins by LC-MS/MS analysis relative to control; assay type: subcellular; settings: time 25.0 min
[4] = target: Calcium/calmodulin-dependent protein kinase type II subunit gamma (Homo sapiens, UniProt Q13555); experiment: Inhibition of CAMK2g in human HeLa cells lysate at 2 uM pre incubated for 15 mins followed by ATP acyl phosphate probe addition and measured after 10 mins by LC-MS/MS analysis relative to control; assay type: subcellular; settings: time 25.0 min
Procedure, shortened: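 KiNativ-type profiling in HeLa lysate (5 mg/mL total protein). Lysate preincubated 15 min with inhibitor at 50, 10, 2, 0.8 or 0 μM, then ATP or ADP acylphosphate probe added (5 μM final) for 10 min. Reaction stopped with urea and analysed by targeted MS, using up to four fragment ions per kinase peptide-probe conjugate. % inhibition calculated against untreated lysate. Duplicate reactions.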

[5] = target: Cyclin-G-associated kinase (Homo sapiens) (UniProt O14976); experiment: Inhibition of GAK (unknown origin) assessed as remaining activity at 10 uM by ATP-competition binding assay relative to control
[6] = target: SRSF protein kinase 1 (Homo sapiens, UniProt Q96SB4); experiment: Inhibition of SRPK1 in human HeLa cells lysate at 10 uM pre incubated for 15 mins followed by ATP acyl phosphate probe addition and measured after 10 mins by LC-MS/MS analysis relative to control; assay type: subcellular; settings: time 25.0 min
[7] = target: Serine/threonine-protein kinase PLK1 (Homo sapiens, UniProt P53350); experiment: Inhibition of PLK1 in human HeLa cells lysate at 50 uM pre incubated for 15 mins followed by ATP acyl phosphate probe addition and measured after 10 mins by LC-MS/MS analysis relative to control; assay type: subcellular; settings: time 25.0 min
[8] = target: T1, STE20-related kinase adapter protein beta (Homo sapiens) (UniProt Q9C0K7); experiment: Inhibition of ALS2CR2 in human HeLa cells lysate at 50 uM pre incubated for 15 mins followed by ADP acyl phosphate probe addition and measured after 10 mins by LC-MS/MS analysis relative to control; assay type: subcellular; settings: time 25.0 min
T1 sequence (whole entry): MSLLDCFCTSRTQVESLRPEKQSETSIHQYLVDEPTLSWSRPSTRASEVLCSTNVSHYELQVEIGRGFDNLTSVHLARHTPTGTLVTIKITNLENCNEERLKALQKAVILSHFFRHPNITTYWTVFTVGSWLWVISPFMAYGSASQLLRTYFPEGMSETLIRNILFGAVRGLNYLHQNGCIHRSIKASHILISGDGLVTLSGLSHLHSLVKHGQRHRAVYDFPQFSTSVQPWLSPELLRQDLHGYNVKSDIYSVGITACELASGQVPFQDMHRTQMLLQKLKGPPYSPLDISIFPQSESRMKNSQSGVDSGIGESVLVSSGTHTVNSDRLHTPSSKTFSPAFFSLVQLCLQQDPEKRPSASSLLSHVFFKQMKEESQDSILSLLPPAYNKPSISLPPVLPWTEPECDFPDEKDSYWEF
Procedure, shortened: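 HeLa cell lysates (5 mg/mL total protein) were preincubated with inhibitor at 0, 0.8, 2, 10 or 50 μM for 15 min. ATP or ADP acylphosphate probe was then added (5 μM final) for 10 min, and reactions were stopped with urea. Up to four fragment ions per kinase probe-peptide were quantified by targeted MS. % inhibition was taken relative to untreated lysate. Run in duplicate.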

[9] = target: Cyclin-dependent kinase 7 (Homo sapiens, UniProt P50613); experiment: Inhibition of CDK7 in human HeLa cells lysate at 2 uM pre incubated for 15 mins followed by ATP acyl phosphate probe addition and measured after 10 mins by LC-MS/MS analysis relative to control; assay type: subcellular; settings: time 25.0 min
Procedure, shortened: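 KiNativ profiling in HeLa lysate (5 mg/mL total protein). Lysate incubated 15 min with inhibitor at 50, 10, 2, 0.8 or 0 μM. ATP or ADP acylphosphate probe then added (5 μM final) and reacted 10 min. Reaction stopped with urea and analysed by targeted MS, using up to four fragment ions per kinase peptide-probe conjugate. % inhibition taken against untreated lysate. Run in duplicate.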

[10] = target: T2, Serine/threonine-protein kinase D3 (Homo sapiens) (UniProt O94806); experiment: Inhibition of PKD3 in human HeLa cells lysate at 10 uM pre incubated for 15 mins followed by ADP acyl phosphate probe addition and measured after 10 mins by LC-MS/MS analysis relative to control; assay type: subcellular; settings: time 25.0 min
T2 sequence (whole entry): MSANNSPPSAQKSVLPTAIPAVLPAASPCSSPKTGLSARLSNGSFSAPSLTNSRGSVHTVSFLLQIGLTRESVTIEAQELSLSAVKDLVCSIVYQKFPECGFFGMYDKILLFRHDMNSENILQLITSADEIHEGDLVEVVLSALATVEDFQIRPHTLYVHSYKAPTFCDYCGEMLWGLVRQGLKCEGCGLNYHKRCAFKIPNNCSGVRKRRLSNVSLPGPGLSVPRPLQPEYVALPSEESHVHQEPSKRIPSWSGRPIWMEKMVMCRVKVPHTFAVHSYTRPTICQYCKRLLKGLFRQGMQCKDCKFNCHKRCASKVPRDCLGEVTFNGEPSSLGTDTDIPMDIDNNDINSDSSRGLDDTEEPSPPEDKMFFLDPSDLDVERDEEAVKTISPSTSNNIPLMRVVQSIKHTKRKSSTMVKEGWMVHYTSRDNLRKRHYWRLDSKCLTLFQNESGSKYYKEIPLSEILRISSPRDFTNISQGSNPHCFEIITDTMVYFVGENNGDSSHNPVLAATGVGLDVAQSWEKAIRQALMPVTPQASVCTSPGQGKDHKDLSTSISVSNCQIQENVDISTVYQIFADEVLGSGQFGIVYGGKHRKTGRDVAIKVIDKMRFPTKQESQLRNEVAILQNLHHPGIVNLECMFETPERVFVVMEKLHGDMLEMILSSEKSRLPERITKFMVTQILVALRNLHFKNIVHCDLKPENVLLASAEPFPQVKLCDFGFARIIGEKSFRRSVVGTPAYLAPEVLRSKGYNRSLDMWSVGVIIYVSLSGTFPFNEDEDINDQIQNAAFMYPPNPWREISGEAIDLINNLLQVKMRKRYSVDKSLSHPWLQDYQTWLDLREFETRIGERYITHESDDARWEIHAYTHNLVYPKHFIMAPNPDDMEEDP

[11] = target: PAN2-PAN3 deadenylation complex subunit PAN3 (Homo sapiens, UniProt Q58A45); experiment: Inhibition of PAN3 in human HeLa cells lysate pre incubated for 15 mins followed by ADP acyl phosphate probe addition and measured after 10 mins by LC-MS/MS analysis; assay type: subcellular
PAN2-PAN3 deadenylation complex subunit PAN3, sequence (Q58A45 whole entry, one chain of several): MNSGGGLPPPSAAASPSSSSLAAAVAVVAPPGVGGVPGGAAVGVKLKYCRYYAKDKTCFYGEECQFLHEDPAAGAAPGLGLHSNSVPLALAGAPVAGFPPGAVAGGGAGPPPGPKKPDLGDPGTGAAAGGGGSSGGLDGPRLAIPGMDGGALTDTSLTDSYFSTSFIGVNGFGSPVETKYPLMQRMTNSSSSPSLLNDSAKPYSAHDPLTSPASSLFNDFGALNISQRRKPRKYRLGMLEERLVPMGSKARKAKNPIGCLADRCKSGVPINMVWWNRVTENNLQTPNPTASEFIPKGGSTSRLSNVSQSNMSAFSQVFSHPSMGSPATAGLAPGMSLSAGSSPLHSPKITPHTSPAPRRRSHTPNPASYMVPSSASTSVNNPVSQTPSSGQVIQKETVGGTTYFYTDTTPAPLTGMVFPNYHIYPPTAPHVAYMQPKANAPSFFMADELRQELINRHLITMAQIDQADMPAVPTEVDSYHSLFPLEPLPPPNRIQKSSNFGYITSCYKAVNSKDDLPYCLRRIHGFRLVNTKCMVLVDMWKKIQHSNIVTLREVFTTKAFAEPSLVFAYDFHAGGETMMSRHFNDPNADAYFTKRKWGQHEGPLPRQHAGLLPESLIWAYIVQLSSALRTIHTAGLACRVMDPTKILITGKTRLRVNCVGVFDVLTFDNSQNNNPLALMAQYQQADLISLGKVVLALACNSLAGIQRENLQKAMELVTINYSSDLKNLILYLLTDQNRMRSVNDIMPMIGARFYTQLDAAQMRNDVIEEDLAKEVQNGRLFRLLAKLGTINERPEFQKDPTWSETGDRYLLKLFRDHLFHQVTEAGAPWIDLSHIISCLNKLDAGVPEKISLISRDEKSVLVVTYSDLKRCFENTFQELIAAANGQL

Phosphatidylinositol 5-phosphate 4-kinase type-2 gamma, sequence (Q8TBX8 whole entry): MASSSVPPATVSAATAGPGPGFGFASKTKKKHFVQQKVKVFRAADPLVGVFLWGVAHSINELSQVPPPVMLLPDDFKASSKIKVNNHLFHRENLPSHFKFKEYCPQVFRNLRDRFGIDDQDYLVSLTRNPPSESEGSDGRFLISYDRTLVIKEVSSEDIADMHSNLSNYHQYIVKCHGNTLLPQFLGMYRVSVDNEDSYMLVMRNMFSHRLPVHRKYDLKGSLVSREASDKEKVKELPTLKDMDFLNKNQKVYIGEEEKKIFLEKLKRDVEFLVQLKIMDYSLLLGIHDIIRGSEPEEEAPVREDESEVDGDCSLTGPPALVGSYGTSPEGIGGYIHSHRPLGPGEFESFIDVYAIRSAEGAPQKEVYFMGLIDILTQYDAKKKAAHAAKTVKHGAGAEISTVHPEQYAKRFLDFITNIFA
Serine/threonine-protein kinase PLK1, sequence (P53350 whole entry): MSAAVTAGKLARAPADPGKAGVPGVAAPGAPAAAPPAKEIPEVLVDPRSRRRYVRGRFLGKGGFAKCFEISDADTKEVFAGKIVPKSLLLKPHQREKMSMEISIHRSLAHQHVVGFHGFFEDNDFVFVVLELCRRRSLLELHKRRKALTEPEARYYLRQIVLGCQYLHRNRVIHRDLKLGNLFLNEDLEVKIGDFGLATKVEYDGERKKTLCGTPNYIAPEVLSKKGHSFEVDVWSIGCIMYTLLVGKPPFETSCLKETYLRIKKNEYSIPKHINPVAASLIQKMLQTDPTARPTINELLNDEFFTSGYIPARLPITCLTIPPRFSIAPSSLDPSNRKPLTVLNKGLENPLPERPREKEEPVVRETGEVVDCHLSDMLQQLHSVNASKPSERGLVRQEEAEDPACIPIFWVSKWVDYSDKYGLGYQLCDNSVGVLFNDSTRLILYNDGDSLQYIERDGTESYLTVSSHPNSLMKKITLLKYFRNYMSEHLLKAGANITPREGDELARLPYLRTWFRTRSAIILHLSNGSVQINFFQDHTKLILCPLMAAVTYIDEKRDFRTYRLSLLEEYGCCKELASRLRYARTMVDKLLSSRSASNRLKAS
Mitogen-activated protein kinase kinase kinase 1, sequence (Q13233 whole entry): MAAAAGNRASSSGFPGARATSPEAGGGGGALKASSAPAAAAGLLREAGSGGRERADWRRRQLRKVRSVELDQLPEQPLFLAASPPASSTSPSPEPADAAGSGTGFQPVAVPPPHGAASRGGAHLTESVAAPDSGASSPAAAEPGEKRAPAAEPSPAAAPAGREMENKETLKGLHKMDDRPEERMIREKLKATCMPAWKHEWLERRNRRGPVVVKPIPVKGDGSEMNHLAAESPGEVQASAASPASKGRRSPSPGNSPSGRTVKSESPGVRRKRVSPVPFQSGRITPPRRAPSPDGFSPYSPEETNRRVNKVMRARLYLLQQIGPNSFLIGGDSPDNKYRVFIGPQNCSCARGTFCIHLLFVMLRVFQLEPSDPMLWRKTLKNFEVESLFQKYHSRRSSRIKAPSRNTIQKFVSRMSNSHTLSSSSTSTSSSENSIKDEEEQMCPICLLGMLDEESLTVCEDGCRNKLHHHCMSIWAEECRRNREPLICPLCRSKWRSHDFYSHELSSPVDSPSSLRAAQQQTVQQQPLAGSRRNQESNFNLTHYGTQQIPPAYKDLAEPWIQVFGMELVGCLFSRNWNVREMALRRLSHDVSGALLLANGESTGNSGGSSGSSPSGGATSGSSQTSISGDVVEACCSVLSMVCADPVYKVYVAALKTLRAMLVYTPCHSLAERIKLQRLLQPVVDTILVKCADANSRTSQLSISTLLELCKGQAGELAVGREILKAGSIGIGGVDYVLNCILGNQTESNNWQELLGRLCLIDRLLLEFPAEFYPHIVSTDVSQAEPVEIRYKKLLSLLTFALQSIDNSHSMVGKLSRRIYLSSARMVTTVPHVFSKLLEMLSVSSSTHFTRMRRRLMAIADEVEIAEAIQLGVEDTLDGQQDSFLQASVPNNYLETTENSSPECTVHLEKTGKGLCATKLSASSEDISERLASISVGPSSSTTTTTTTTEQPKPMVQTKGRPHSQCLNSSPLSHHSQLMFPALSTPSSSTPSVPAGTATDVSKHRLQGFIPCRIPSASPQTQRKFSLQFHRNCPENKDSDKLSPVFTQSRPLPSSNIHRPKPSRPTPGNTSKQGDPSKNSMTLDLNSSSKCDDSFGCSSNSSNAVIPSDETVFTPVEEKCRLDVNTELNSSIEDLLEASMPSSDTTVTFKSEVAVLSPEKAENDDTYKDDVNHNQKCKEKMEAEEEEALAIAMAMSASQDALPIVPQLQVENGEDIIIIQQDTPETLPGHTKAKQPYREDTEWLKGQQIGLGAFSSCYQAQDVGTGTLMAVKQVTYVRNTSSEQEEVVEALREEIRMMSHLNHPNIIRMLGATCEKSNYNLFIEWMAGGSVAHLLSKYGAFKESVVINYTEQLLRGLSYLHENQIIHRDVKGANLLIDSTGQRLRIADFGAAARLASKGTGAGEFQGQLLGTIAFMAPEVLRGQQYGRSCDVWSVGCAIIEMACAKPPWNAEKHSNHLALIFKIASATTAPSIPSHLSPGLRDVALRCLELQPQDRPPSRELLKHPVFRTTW
Cyclin-dependent kinase 7, sequence (P50613 whole entry, the tested form may be a part): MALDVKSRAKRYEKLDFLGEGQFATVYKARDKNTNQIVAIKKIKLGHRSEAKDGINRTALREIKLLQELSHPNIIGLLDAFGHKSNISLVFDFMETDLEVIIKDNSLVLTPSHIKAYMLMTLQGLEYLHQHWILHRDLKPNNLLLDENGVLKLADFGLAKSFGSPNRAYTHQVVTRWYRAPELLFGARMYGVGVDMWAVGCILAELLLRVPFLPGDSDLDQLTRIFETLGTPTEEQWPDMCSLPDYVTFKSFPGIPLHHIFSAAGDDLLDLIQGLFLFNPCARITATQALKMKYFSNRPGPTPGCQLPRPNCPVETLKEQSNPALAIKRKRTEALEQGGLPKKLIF
Mitogen-activated protein kinase kinase kinase 2 (Homo sapiens), sequence (Q9Y2U5 whole entry): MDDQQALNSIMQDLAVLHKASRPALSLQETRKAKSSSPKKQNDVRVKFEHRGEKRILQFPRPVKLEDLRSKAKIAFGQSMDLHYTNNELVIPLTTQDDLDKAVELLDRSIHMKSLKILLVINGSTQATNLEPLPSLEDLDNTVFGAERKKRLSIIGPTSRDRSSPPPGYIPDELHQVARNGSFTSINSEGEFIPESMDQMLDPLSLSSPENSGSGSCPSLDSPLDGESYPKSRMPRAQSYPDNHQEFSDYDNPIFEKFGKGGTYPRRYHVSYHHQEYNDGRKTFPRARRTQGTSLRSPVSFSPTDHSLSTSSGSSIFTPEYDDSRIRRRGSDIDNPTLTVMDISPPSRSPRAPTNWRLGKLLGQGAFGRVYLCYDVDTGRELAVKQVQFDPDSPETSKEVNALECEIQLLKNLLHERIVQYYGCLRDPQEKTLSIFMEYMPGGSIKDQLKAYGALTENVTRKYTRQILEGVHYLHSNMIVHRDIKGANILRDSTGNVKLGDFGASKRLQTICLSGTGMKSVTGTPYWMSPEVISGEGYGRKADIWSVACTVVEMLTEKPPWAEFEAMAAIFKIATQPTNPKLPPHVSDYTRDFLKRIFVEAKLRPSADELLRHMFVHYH
SRSF protein kinase 1, sequence (Q96SB4 whole entry): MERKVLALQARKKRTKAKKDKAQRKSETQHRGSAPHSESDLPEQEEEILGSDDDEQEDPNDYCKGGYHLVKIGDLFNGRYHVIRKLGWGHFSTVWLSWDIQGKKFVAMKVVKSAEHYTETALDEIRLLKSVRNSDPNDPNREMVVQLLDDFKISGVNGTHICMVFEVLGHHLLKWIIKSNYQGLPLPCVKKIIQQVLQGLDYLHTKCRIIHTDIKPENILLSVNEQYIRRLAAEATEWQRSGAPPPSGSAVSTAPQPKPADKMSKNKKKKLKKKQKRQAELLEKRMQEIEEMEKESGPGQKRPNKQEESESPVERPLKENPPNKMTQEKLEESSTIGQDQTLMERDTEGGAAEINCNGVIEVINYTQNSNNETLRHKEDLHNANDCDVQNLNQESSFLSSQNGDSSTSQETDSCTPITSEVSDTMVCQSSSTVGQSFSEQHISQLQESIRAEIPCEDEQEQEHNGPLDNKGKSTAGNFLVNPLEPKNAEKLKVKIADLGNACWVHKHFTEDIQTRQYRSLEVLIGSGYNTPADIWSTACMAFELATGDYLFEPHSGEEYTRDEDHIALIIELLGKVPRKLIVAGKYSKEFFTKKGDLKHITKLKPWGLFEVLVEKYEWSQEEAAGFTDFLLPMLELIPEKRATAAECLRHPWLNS

## CCOc1cc(N2CCC(O)CC2)ccc1Nc1ncc2c(n1)N(C)c1ccccc1C(=O)N2C
[1]
  IC50: > 50 µM
[2]
  inhibition: 3.7%
[3]
  inhibition: 11.5%
[4]
  inhibition: 3%
[5]
  Activity: 31%
[6]
  inhibition: 1.3%
[7]
  inhibition: -6.5%
[8]
  inhibition: 12.7%
[9]
  inhibition: -7.9%
[10]
  inhibition: -6%
[11]
  IC50: > 50 µM
